In PubChem BioAssay:
For some assays here: Potency and affinity values are given separately. Calls of active or inactive are those of the source.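 How the source made its calls, unless noted: active means calcium signal ratio cut to more than 3 SD under the fully stimulated control mean yet still positive, in both repeats and the primary screen; inactive means the rest.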

biological target: Short transient receptor potential channel 4 (Mus musculus) (UniProt Q9QUQ5); test: blockers of DAMGO-evoked TRPC4 calcium flux – cell-based, second round, Fluo4, HEK293 TRPC4beta/mu-opioid, 1 µM, confirmation (AID 2637); settings: at 1 µM
Sequence (Q9QUQ5 whole entry, looked up): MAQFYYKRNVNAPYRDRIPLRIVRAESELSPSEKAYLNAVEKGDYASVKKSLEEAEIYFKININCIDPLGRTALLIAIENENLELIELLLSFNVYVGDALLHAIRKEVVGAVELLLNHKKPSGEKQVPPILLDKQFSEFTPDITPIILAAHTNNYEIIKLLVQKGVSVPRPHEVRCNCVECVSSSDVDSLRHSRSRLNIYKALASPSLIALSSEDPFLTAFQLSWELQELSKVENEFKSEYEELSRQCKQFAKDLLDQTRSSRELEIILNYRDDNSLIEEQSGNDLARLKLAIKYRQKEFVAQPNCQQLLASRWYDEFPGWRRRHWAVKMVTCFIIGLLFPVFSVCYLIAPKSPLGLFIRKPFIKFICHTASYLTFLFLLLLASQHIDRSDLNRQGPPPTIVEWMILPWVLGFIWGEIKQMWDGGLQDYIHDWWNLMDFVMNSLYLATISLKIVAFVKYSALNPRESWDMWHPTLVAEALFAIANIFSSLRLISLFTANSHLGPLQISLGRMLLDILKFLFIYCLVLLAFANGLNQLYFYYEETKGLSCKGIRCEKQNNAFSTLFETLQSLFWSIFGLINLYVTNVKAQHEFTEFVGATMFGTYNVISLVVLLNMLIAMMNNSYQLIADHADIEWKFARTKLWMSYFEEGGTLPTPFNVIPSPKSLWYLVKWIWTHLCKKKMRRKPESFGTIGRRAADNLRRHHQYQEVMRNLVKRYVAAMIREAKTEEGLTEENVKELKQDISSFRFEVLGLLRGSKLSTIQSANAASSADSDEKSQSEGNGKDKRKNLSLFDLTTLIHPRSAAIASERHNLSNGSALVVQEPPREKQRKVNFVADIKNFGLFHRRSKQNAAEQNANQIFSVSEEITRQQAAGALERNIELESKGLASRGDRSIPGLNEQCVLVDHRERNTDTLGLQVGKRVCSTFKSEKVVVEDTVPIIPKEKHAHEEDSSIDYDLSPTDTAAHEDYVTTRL
Method in brief: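 Doses: 1 µM single point / Material: HEK293 cells with TRPC4beta plus mu-opioid receptor / Control set: DAMGO ECmax control wells and wells without test compound / Schedule: dye loading 45 min room temperature, compound pre-incubation 110 s / Measured by: kinetic Fluo4 Ca2+ fluorescence reading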

outcome, inactive:
CC1CCCCN1S(=O)(=O)c1ccc(C(=O)N(CCCN(C)C)c2nc3ccc(Br)cc3s2)cc1 (stereo not given)
CC(C)(C)C(=O)NC(=S)NNC(=O)c1ccc(-c2ccccc2)cc1
CCCOc1ccc(C(=O)NNC(=S)NC(=O)c2ccccc2)cc1
OCCN1CCN(Cc2cc(Br)cc(Br)c2O)CC1
c1ccc(Nc2nc(Nc3ccccc3)nc(N3CCNCC3)n2)cc1
O=c1c2cc(Br)ccc2nc(-c2cccc(C(F)(F)F)c2)n1O
COc1cc(OC)cc(C(=O)NC(=S)NNC(=O)[C@H]2C[C@@H]2c2ccccc2)c1
c1ccc2c(c1)CCN(c1ncnc3c1[nH]c1ccccc13)C2
O=C(CCc1ccccc1)NNC(=S)NC(=O)c1ccc(Cl)cc1
Cc1cccc(C(=O)NNC(=S)NC(=O)c2cccs2)c1
CN(C)CCCN(C(=O)c1ccc(S(=O)(=O)N2CCCCCC2)cc1)c1nc2ccc(F)cc2s1
CC[C@@H](C(=O)[C@@H](C)[C@@H](O)[C@H](C)CCc1ccc(C)c(O)c1C(=O)O)[C@H]1O[C@](CC)([C@H]2CC[C@](O)(CC)[C@H](C)O2)C[C@@H]1C
Cc1occc1C(=O)NNC(=S)NC(=O)COc1ccc(Cl)cc1Cl
COc1cc(OC)cc(C(=O)N[C@H](C(=O)OCC(=O)NC(C)c2ccccc2)C(C)C)c1 (stereo not given in full)
O=C(NC(=S)NNC(=O)[C@H]1C[C@@H]1c1ccccc1)c1cccc(F)c1
CCOc1ccccc1OCC(=O)Nc1cc(S(=O)(=O)N2CCCCC2)ccc1N1CCN(CC)CC1
Cc1onc(-c2c(F)cccc2Cl)c1C(=O)N1CCN(c2ncc(Br)cn2)CC1
CCOC(=O)C1=NN(C(=O)c2ccc(C)cc2)C(O)(c2ccc(Cl)cc2)C1 (stereo not given)
COc1ccc(/C=C/CN2CCCC(C(=O)c3ccc(OC)c(F)c3)C2)cc1 (stereo not given)
NCCSc1c(-c2ccc(Cl)cc2)[nH]c2ccccc12
COc1ccc(C(CNC(=O)c2cccc(NS(=O)(=O)c3ccc(C)c(F)c3)c2)N(C)C)cc1 (stereo not given)
CCCOc1ccc(C(=O)NNC(=S)NC(=O)c2cccs2)cc1
CCOC(=O)C1CCCN(C(c2ccccn2)c2c(C)[nH]c3ccccc23)C1 (stereo not given)
Cc1ccc(NS(=O)(=O)c2ccc(C(=O)N3CC(C)CC(C)C3)cc2)cc1 (stereo not given)
COC(=O)C1=NN(C(=O)c2cccc(Br)c2)C(O)(c2ccc(Cl)cc2)C1 (stereo not given)
Cc1cc(C)c(CN2CCN(Cc3ccc(C)o3)C(CCO)C2)c(-n2cccn2)c1 (stereo not given)
CCOc1ccc2ncc(C(=O)c3ccc(OC)cc3)c(N3CCN(CC)CC3)c2c1
CC(C)(C)c1cc(CCC(=O)NNC(=S)NC(=O)c2ccccc2)cc(C(C)(C)C)c1O
COc1ccccc1C(=O)NNC(=S)NC(=O)c1sc2ccccc2c1Cl
O=C1CC(O)(C(F)(F)F)Oc2c1ccc1ccccc21 (stereo not given)
CCCc1ccc(OCC(=O)NNC(=S)NC(=O)c2ccco2)cc1
Cc1ccccc1OCC(=O)NNC(=S)NC(=O)c1ccco1
CCCOc1ccc(C(=O)NC(=S)NNC(=O)c2c(-c3ccccc3)noc2C)cc1
Cc1cc(OCCCn2ccnc2)cc(C)c1Cl
CCN1CCN(c2c(S(=O)(=O)c3ccc(C)c(C)c3)cnc3ccc(F)cc23)CC1
Cc1cccc(C(=O)NC(=S)NNC(=O)c2cccs2)c1
Cc1ccc(C)c(-n2cc(CNCCc3cnccn3)c(-c3ccccc3)n2)c1
Cc1ccc2c(C)c(C(=O)N(Cc3cccs3)C3CCS(=O)(=O)C3)oc2c1 (stereo not given)
CC(C)(C)c1ccc(C(=O)NC(=S)NNC(=O)c2cccs2)cc1
CCCCN(CC)CCCNC(=O)Cn1nc(Cc2ccncc2)c2ccccc2c1=O

biological target: Short transient receptor potential channel 4 (Mus musculus) (UniProt Q9QUQ5); test: potentiation of DAMGO-evoked TRPC4 calcium signal – cell-based, HEK293 TRPC4/mu-opioid, Fluo-4 calcium, EC20 DAMGO, dose response (AID 434941;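 active means earlier screen potentiator hit that boosts the TRPC4 ion channel at some dose, with a dose response; inactive means no potentiation, no dose response, or not a prior hit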;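 further: calcium entry triggered by an EC20 dose of DAMGO at the co-expressed mu-opioid receptor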); settings: HEK293 TRPC4/mu-opioid cells, Fluo-4 calcium fluorescence; series mostly up to 20 µM

outcome, inactive:
CC1CCCCN1S(=O)(=O)c1ccc(C(=O)N(CCCN(C)C)c2nc3ccc(Br)cc3s2)cc1 (stereo not given)
CC(C)(C)C(=O)NC(=S)NNC(=O)c1ccc(-c2ccccc2)cc1
CCCOc1ccc(C(=O)NNC(=S)NC(=O)c2ccccc2)cc1
OCCN1CCN(Cc2cc(Br)cc(Br)c2O)CC1
c1ccc(Nc2nc(Nc3ccccc3)nc(N3CCNCC3)n2)cc1
O=c1c2cc(Br)ccc2nc(-c2cccc(C(F)(F)F)c2)n1O
COc1cc(OC)cc(C(=O)NC(=S)NNC(=O)[C@H]2C[C@@H]2c2ccccc2)c1
c1ccc2c(c1)CCN(c1ncnc3c1[nH]c1ccccc13)C2
O=C(CCc1ccccc1)NNC(=S)NC(=O)c1ccc(Cl)cc1
Cc1cccc(C(=O)NNC(=S)NC(=O)c2cccs2)c1
CN(C)CCCN(C(=O)c1ccc(S(=O)(=O)N2CCCCCC2)cc1)c1nc2ccc(F)cc2s1
CC[C@@H](C(=O)[C@@H](C)[C@@H](O)[C@H](C)CCc1ccc(C)c(O)c1C(=O)O)[C@H]1O[C@](CC)([C@H]2CC[C@](O)(CC)[C@H](C)O2)C[C@@H]1C
Cc1occc1C(=O)NNC(=S)NC(=O)COc1ccc(Cl)cc1Cl
COc1cc(OC)cc(C(=O)N[C@H](C(=O)OCC(=O)NC(C)c2ccccc2)C(C)C)c1 (stereo not given in full)
O=C(NC(=S)NNC(=O)[C@H]1C[C@@H]1c1ccccc1)c1cccc(F)c1
CCOc1ccccc1OCC(=O)Nc1cc(S(=O)(=O)N2CCCCC2)ccc1N1CCN(CC)CC1
Cc1onc(-c2c(F)cccc2Cl)c1C(=O)N1CCN(c2ncc(Br)cn2)CC1
CCOC(=O)C1=NN(C(=O)c2ccc(C)cc2)C(O)(c2ccc(Cl)cc2)C1 (stereo not given)
COc1ccc(/C=C/CN2CCCC(C(=O)c3ccc(OC)c(F)c3)C2)cc1 (stereo not given)
NCCSc1c(-c2ccc(Cl)cc2)[nH]c2ccccc12
COc1ccc(C(CNC(=O)c2cccc(NS(=O)(=O)c3ccc(C)c(F)c3)c2)N(C)C)cc1 (stereo not given)
CCCOc1ccc(C(=O)NNC(=S)NC(=O)c2cccs2)cc1
CCOC(=O)C1CCCN(C(c2ccccn2)c2c(C)[nH]c3ccccc23)C1 (stereo not given)
Cc1ccc(NS(=O)(=O)c2ccc(C(=O)N3CC(C)CC(C)C3)cc2)cc1 (stereo not given)
COC(=O)C1=NN(C(=O)c2cccc(Br)c2)C(O)(c2ccc(Cl)cc2)C1 (stereo not given)
Cc1cc(C)c(CN2CCN(Cc3ccc(C)o3)C(CCO)C2)c(-n2cccn2)c1 (stereo not given)
CCOc1ccc2ncc(C(=O)c3ccc(OC)cc3)c(N3CCN(CC)CC3)c2c1
CC(C)(C)c1cc(CCC(=O)NNC(=S)NC(=O)c2ccccc2)cc(C(C)(C)C)c1O
COc1ccccc1C(=O)NNC(=S)NC(=O)c1sc2ccccc2c1Cl
O=C1CC(O)(C(F)(F)F)Oc2c1ccc1ccccc21 (stereo not given)
CCCc1ccc(OCC(=O)NNC(=S)NC(=O)c2ccco2)cc1
Cc1ccccc1OCC(=O)NNC(=S)NC(=O)c1ccco1
CCCOc1ccc(C(=O)NC(=S)NNC(=O)c2c(-c3ccccc3)noc2C)cc1
Cc1cc(OCCCn2ccnc2)cc(C)c1Cl
CCN1CCN(c2c(S(=O)(=O)c3ccc(C)c(C)c3)cnc3ccc(F)cc23)CC1
Cc1cccc(C(=O)NC(=S)NNC(=O)c2cccs2)c1
Cc1ccc(C)c(-n2cc(CNCCc3cnccn3)c(-c3ccccc3)n2)c1
Cc1ccc2c(C)c(C(=O)N(Cc3cccs3)C3CCS(=O)(=O)C3)oc2c1 (stereo not given)
CC(C)(C)c1ccc(C(=O)NC(=S)NNC(=O)c2cccs2)cc1
CCCCN(CC)CCCNC(=O)Cn1nc(Cc2ccncc2)c2ccccc2c1=O
